Data published in ChEMBL document CHEMBL1955770, “Inhibition of S/G2 phase CDK4 reduces mitotic fidelity” (J Biol Chem, 2006).

Columns and labels:
[1] = target: 5'-AMP-activated protein kinase catalytic subunit alpha-1 (Homo sapiens) (UniProt Q13131); assay: Inhibition of AMPK-alpha1 at 1 uM
Procedure, shortened: (§1)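 Competition binding screen across a kinase panel with compound at 1 μM. Read-out is % competition. Kinases not hit at this concentration were scored '<50'. No Kd was determined for hits.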

[2] = target: Fibroblast growth factor receptor 2 (Homo sapiens) (UniProt P21802); assay: Inhibition of FGFR2 at 1 uM
[3] = target: Ephrin type-A receptor 7 (Homo sapiens) (UniProt Q15375); assay: Inhibition of EPHA7 at 1 uM
[4] = target: Tyrosine-protein kinase JAK1 (Homo sapiens) (UniProt P23458); assay: Inhibition of JAK1(Kin.Dom.1) at 1 uM
[5] = target: Mitogen-activated protein kinase 1 (Homo sapiens) (UniProt P28482); assay: Inhibition of ERK2 at 1 uM
[6] = target: LIM domain kinase 1 (Homo sapiens) (UniProt P53667); assay: Inhibition of LIMK1 at 1 uM
[7] = target: Serine/threonine-protein kinase 36 (Homo sapiens) (UniProt Q9NRP7); assay: Inhibition of STK36 at 1 uM
[8] = target: Casein kinase I isoform gamma-1 (Homo sapiens) (UniProt Q9HCP0); assay: Inhibition of CSNK1G1 at 1 uM
[9] = target: Ephrin type-A receptor 5 (Homo sapiens) (UniProt P54756); assay: Inhibition of EPHA5 at 1 uM
[10] = target: Ephrin type-B receptor 4 (Homo sapiens) (UniProt P54760); assay: Inhibition of EPHB4 at 1 uM
[11] = target: Tyrosine-protein kinase SYK (Homo sapiens) (UniProt P43405); assay: Inhibition of SYK at 1 uM
[12] = target: RAC-alpha serine/threonine-protein kinase (Homo sapiens) (UniProt P31749); assay: Inhibition of AKT1 at 1 uM; procedure, shortened: as §1
RAC-alpha serine/threonine-protein kinase (Homo sapiens), sequence (P31749 whole entry): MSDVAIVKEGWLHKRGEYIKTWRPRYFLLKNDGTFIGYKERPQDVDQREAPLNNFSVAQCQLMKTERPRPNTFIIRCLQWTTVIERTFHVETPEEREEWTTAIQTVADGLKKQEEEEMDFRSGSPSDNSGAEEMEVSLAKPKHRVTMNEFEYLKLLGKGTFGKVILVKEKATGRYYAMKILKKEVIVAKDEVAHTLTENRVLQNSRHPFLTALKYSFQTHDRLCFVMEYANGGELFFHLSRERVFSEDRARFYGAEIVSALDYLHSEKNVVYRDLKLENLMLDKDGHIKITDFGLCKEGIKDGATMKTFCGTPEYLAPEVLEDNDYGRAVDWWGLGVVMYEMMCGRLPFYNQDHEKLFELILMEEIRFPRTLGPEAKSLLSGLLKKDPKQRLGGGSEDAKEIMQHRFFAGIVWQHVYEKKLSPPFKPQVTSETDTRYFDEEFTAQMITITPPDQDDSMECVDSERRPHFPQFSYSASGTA

[13] = target: 3-phosphoinositide-dependent protein kinase 1 (Homo sapiens) (UniProt O15530); assay: Inhibition of PDPK1 at 1 uM
[14] = target: Dual specificity protein kinase CLK4 (Homo sapiens) (UniProt Q9HAZ1); assay: Inhibition of CLK4 at 1 uM
[15] = target: Proto-oncogene tyrosine-protein kinase Src (Homo sapiens, UniProt P12931); assay: Inhibition of SRC at 1 uM
[16] = target: Serine/threonine-protein kinase pim-2 (Homo sapiens) (UniProt Q9P1W9); assay: Inhibition of PIM2 at 1 uM
[17] = target: Epidermal growth factor receptor (Homo sapiens) (UniProt P00533); assay: Inhibition of EGFR at 1 uM
[18] = target: Proto-oncogene tyrosine-protein kinase ROS (Homo sapiens) (UniProt P08922); assay: Inhibition of ROS1 at 1 uM
[19] = target: Tyrosine-protein kinase TXK (Homo sapiens) (UniProt P42681); assay: Inhibition of TXK at 1 uM
[20] = target: Serine/threonine-protein kinase Nek6 (Homo sapiens) (UniProt Q9HC98); assay: Inhibition of NEK6 at 1 uM
[21] = target: Tyrosine-protein kinase Lyn (Homo sapiens) (UniProt P07948); assay: Inhibition of LYN at 1 uM
[22] = target: Tyrosine-protein kinase HCK (Homo sapiens) (UniProt P08631); assay: Inhibition of HCK at 1 uM
[23] = target: Dual specificity protein kinase CLK1 (Homo sapiens) (UniProt P49759); assay: Inhibition of CLK1 at 1 uM
[24] = target: Serine/threonine-protein kinase 17B (Homo sapiens) (UniProt O94768); assay: Inhibition of STK17B at 1 uM
[25] = target: Ephrin type-A receptor 4 (Homo sapiens) (UniProt P54764); assay: Inhibition of EPHA4 at 1 uM
[26] = target: Serine/threonine-protein kinase STK11 (Homo sapiens) (UniProt Q15831); assay: Inhibition of STK11 at 1 uM
[27] = target: Mast/stem cell growth factor receptor Kit (Homo sapiens) (UniProt P10721); assay: Inhibition of KIT at 1 uM
[28] = target: Tyrosine-protein kinase ABL1 (Homo sapiens) (UniProt P00519); assay: Inhibition of ABL1 at 1 uM
Tyrosine-protein kinase ABL1 (Homo sapiens), sequence (P00519 whole entry): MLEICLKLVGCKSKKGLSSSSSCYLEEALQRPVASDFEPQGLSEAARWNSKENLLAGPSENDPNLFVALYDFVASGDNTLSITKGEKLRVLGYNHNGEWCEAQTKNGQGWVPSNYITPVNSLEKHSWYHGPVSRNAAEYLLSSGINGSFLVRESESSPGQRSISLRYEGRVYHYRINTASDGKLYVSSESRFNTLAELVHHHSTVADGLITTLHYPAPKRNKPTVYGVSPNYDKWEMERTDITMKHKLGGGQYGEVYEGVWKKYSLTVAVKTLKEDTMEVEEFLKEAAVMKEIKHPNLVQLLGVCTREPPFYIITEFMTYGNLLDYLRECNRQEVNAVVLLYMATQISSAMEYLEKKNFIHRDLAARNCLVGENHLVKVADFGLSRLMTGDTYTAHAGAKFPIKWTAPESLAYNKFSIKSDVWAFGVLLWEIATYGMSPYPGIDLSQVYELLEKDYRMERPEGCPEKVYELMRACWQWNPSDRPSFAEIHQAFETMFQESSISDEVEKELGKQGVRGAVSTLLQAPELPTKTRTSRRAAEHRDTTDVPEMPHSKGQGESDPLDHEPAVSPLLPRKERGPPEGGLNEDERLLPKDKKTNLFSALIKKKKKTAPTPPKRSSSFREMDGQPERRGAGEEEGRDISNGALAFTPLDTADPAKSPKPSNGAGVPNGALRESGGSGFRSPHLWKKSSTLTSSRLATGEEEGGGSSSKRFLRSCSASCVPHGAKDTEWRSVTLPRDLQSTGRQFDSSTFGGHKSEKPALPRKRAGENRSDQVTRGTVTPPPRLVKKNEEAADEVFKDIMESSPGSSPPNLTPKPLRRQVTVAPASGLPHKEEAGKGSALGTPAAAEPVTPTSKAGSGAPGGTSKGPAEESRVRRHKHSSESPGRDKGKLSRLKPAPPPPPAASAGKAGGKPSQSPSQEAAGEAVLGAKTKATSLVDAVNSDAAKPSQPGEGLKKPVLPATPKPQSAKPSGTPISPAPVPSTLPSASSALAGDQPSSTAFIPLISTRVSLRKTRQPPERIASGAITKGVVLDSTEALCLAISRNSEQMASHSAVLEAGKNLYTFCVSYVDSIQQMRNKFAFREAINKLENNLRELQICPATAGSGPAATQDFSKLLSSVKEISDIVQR

[29] = target: Death-associated protein kinase 2 (Homo sapiens) (UniProt Q9UIK4); assay: Inhibition of DAPK2 at 1 uM
[30] = target: Ephrin type-A receptor 3 (Homo sapiens) (UniProt P29320); assay: Inhibition of EPHA3 at 1 uM
Ephrin type-A receptor 3 (Homo sapiens), sequence (P29320 whole entry): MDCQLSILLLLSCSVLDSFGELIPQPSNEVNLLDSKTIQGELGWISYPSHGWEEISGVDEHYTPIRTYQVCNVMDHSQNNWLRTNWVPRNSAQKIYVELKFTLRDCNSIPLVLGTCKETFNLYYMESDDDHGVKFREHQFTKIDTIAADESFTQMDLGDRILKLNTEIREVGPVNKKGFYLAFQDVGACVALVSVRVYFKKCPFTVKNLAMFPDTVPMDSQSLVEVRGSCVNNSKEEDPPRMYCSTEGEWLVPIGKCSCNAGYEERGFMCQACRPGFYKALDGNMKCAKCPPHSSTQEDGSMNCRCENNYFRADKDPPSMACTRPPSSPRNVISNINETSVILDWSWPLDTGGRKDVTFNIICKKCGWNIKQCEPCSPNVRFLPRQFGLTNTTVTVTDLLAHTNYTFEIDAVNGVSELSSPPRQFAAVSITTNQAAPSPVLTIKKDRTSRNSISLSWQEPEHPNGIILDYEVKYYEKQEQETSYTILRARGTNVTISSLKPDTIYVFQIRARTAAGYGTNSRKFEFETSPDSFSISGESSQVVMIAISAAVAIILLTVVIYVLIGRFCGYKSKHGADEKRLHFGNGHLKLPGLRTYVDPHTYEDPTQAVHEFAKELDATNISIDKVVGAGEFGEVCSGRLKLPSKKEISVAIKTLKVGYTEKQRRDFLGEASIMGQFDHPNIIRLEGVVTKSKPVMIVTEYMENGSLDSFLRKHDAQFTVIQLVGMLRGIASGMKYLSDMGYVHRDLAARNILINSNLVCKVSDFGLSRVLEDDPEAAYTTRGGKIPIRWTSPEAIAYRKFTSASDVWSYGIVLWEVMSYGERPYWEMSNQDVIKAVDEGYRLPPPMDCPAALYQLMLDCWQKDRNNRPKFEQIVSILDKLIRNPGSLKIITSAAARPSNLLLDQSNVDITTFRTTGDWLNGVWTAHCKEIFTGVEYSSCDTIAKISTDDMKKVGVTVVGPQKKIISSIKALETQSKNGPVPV

[31] = target: Serine/threonine-protein kinase MARK2 (Homo sapiens) (UniProt Q7KZI7); assay: Inhibition of MARK2 at 1 uM
Insulin receptor = Insulin receptor (Homo sapiens, UniProt P06213); assay: Inhibition of INSR at 1 uM
[32] = target: Myosin light chain kinase 2, skeletal/cardiac muscle (Homo sapiens) (UniProt Q9H1R3); assay: Inhibition of MYLK2 at 1 uM
Myosin light chain kinase 2, skeletal/cardiac muscle (Homo sapiens), sequence (Q9H1R3 whole entry): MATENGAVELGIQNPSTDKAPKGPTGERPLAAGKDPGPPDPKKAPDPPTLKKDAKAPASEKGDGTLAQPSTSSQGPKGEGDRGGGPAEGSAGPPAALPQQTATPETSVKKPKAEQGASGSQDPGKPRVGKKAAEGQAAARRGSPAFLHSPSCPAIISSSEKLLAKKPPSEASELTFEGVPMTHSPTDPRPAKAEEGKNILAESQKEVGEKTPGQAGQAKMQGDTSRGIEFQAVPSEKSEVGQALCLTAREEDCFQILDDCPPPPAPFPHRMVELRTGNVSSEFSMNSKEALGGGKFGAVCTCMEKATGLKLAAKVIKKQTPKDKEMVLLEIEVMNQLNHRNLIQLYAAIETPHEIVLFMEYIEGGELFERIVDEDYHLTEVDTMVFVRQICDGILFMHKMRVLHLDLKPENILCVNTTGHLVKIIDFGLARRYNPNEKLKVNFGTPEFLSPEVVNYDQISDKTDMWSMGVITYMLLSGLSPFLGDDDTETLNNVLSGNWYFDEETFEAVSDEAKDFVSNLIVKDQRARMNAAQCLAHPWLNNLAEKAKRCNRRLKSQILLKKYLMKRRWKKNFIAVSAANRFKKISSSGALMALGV

[33] = target: Serine/threonine-protein kinase Nek9 (Homo sapiens) (UniProt Q8TD19); assay: Inhibition of NEK9 at 1 uM
[34] = target: Receptor tyrosine-protein kinase erbB-2 (Homo sapiens) (UniProt P04626); assay: Inhibition of ERBB2 at 1 uM
Receptor tyrosine-protein kinase erbB-2 (Homo sapiens), sequence (P04626 whole entry): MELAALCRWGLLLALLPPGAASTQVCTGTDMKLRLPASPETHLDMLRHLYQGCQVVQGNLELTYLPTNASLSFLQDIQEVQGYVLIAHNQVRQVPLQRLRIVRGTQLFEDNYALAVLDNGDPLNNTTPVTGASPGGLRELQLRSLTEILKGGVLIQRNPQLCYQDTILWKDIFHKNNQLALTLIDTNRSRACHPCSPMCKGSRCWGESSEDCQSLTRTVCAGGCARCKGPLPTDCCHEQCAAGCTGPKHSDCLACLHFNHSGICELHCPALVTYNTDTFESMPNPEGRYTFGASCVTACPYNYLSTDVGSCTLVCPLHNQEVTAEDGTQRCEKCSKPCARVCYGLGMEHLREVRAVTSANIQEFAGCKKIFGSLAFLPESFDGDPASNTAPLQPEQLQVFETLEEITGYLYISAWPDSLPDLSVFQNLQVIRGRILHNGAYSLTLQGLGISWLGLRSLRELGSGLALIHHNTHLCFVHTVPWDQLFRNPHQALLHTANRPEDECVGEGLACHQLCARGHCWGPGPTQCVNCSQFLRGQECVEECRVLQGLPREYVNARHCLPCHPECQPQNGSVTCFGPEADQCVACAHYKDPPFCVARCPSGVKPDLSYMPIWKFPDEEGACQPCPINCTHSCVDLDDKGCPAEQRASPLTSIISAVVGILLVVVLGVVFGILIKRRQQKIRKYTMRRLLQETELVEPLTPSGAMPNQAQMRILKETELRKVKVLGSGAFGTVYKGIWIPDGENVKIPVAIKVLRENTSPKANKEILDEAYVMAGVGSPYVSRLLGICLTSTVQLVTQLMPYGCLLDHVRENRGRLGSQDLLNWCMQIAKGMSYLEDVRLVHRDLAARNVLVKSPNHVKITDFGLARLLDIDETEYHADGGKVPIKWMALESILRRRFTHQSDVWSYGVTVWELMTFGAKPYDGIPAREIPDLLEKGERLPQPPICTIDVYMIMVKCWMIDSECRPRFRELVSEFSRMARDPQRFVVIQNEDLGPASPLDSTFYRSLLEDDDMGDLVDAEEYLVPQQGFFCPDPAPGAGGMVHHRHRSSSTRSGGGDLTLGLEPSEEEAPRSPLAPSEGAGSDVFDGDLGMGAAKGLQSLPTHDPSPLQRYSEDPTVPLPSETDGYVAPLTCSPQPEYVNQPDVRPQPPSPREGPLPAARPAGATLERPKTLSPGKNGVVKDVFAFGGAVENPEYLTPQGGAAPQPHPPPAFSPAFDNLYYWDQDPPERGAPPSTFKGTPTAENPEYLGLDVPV

[35] = target: Vascular endothelial growth factor receptor 3 (Homo sapiens) (UniProt P35916); assay: Inhibition of FLT4 at 1 uM
[36] = target: Mitogen-activated protein kinase 9 (Homo sapiens) (UniProt P45984); assay: Inhibition of JNK2 at 1 uM
[37] = target: Dual specificity protein kinase CLK2 (Homo sapiens) (UniProt P49760); assay: Inhibition of CLK2 at 1 uM
[38] = target: Casein kinase II subunit alpha (Homo sapiens) (UniProt P68400); assay: Inhibition of CSNK2A1 at 1 uM
Casein kinase II subunit alpha (Homo sapiens), sequence (P68400 whole entry, looked up): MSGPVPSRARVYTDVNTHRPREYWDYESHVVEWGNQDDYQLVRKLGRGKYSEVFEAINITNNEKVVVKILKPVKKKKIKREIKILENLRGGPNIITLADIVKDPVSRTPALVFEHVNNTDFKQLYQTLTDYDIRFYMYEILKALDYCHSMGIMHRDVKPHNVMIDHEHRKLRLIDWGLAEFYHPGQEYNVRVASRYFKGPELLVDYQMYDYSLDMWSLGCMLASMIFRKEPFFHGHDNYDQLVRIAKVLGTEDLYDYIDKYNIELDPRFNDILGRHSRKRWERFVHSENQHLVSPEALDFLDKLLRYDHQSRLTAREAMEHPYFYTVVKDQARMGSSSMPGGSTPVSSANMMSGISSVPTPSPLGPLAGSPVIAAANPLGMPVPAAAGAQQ

HCT-116 = assay: Cell cycle arrest in Rb-competent human HCT116 cells assessed as reduction in S phase after 24 hrs using BrdUrd staining by FACS analysis; assay type: functional, cell-based; conditions: HCT-116, 24 h
Procedure, shortened: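 Asynchronous HCT-116 cells treated 24 h with increasing inhibitor doses, then given a 30-min BrdUrd pulse before harvest. Percentage of BrdUrd-positive cells measured by FACS; IC50 taken as the dose reducing S phase to 50% of control.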

[39] = target: Angiopoietin-1 receptor (Homo sapiens) (UniProt Q02763); assay: Inhibition of TIE2 at 1 uM
[40] = target: Ribosomal protein S6 kinase alpha-2 (Homo sapiens) (UniProt Q15349); assay: Inhibition of RPS6KA2 Kin.Dom. 1 at 1 uM
[41] = target: Receptor-interacting serine/threonine-protein kinase 2 (Homo sapiens) (UniProt O43353); assay: Inhibition of RIPK2 at 1 uM
[42] = target: Serine/threonine-protein kinase 3 (Homo sapiens) (UniProt Q13188); assay: Inhibition of STK3 at 1 uM
[43] = target: Tyrosine-protein kinase Lck (Homo sapiens, UniProt P06239); assay: Inhibition of LCK at 1 uM

CN1CCN(c2ccc(Nc3nc(N)c(C(=O)c4ccc5c(c4)OCCO5)s3)cc2)CC1
inhibition [1]: < 50% | inhibition [2]: < 50% | inhibition [3]: < 50% | inhibition [4]: 94% | inhibition [5]: < 50% | inhibition [6]: < 50% | inhibition [7]: 86% | inhibition [8]: 98% | inhibition [9]: < 50% | inhibition [10]: < 50% | inhibition [11]: < 50% | inhibition [12]: < 50% | inhibition [13]: < 50% | inhibition [14]: 97% | inhibition [15]: < 50% | inhibition [16]: < 50% | inhibition [17]: < 50% | inhibition [18]: < 50% | inhibition [19]: < 50% | inhibition [20]: < 50% | inhibition [21]: < 50% | inhibition [22]: < 50% | inhibition [23]: 100% | inhibition [24]: < 50% | inhibition [25]: < 50% | inhibition [26]: < 50% | inhibition [27]: < 50% | inhibition [28]: < 50% | inhibition [29]: < 50% | inhibition [30]: < 50% | inhibition [31]: < 50% | inhibition (Insulin receptor): < 50% | inhibition [32]: < 50% | inhibition [33]: < 50% | inhibition [34]: < 50% | inhibition [35]: < 50% | inhibition [36]: < 50% | inhibition [37]: 100% | inhibition [38]: < 50% | IC50 (HCT-116): 3.9 µM | IC90 (HCT-116): 6.1 µM | inhibition [39]: < 50% | inhibition [40]: < 50% | inhibition [41]: < 50% | inhibition [42]: < 50% | inhibition [43]: < 50%
